# In the library only some 5.8% were active in any assay of this set; here they are far more common.
# Pf Dd2 inh: P. falciparum Dd2 growth inhibitors, primary screen, SYBR Green fluorescence, single dose replicates; 72 h; hits give low values; activity change, % at 10 µM; 94,000 compounds, 2.3% hits; in the data active = activity change below about -80%; inconclusive = no clear call, values can overlap the other calls
# T cruzi growth: T. cruzi intracellular proliferation inhibitors, primary screen, cell-based, beta-gal Tulahuen parasites, NIH3T3 host, luminescence. AID 624255, 2012. inhibition, % at 8.34 µM. 77,000 compounds, 5.9% hits. T. cruzi beta-gal in NIH3T3, GalScreen luminescence, 90 h;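 active = mean inhibition above about 93%, with at least 55% of replicates each passing it, limit read from the data, passing the limit was not always enough; inconclusive = only one of those two conditions holds; inactive = neither condition holds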
# IDH1 R132H inh: inhibitors of IDH1 R132H reductase, primary screen, biochemical, plate reader, single point | 70,000 compounds, 0.18% hits | Isocitrate dehydrogenase [NADP] cytoplasmic (Homo sapiens), O75874 | AID 624101, 2012 | inhibition, % at 10 µM | diaphorase/resazurin fluorescence, 60 min; in the data active = inhibition above about 34%; inconclusive = no clear call, values can overlap the other calls; inactive = below about 11%
# Target sequence (O75874 whole entry R132H): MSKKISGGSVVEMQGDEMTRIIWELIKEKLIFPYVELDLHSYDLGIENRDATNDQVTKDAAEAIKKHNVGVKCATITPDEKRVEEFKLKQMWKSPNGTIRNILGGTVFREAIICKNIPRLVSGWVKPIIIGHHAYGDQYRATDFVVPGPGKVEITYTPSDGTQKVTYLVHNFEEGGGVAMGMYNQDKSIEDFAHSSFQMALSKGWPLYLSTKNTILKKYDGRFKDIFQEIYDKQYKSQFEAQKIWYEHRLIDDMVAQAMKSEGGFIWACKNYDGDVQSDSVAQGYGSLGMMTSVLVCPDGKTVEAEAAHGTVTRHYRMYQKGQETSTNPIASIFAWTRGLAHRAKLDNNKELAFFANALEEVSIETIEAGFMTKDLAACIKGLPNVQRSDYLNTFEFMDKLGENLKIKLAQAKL
# KDM4C inh: inhibitors of GASC-1 (KDM4C) histone demethylase, primary screen, biochemical, single concentration HTS; 96,000 compounds, 0.15% hits; inhibition, % at 12.5 µM; GST-KDM4C 2-372, H3K9me3 peptide, LANCE TR-FRET;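 active = mean replicate inhibition above about 25%, with at least 55% of replicates also reaching it, limit read from the data, passing the limit was not always enough; inconclusive = only one of those two conditions met; inactive = neither condition met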
#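 Compound: one test concentration per compound; Material: GST-GASC-1 enzyme fragment 2-372; Amount: GASC-1 enzyme at 10 nM final in reaction; Also added: H3K9me3 peptide substrate, Fe(II), 2-oxoglutarate; Technique: LANCE TR-FRET; Times: 30 min demethylation and 1 h detection at room temperature.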
# Numbers stand for hits; - = inactive; ? = inconclusive; . = not tested or not shown; ! = not confirmed by another sample.
SMILES,Pf Dd2 inh,T cruzi growth,IDH1 R132H inh,KDM4C inh
C[C@H]1CN([C@@H](C)CO)C(=O)c2ccccc2-c2ccccc2CO[C@H]1CN(C)Cc1ccc(Oc2ccccc2)cc1,-87,.,.,-
COc1ccc(NC(=O)N2CC3(C2)CN(C(=O)C2CCC2)[C@@H](CO)c2c3c3ccc(OC)cc3n2C)cc1,-,.,.,-
CCS(=O)(=O)N1CCC2(CC1)CN(S(=O)(=O)c1ccc(C)cc1)[C@@H](CO)c1[nH]c3cc(OC)ccc3c12,-90,.,.,-
C[C@@H]1CCCCO[C@@H](CN(C)C(=O)Cc2ccccc2)[C@@H](C)CN([C@H](C)CO)C(=O)c2cc(NC(=O)Nc3cccc4ccccc34)ccc2O1,-,-,.,-
C[C@@H]1CCCCO[C@H](CN(C)C(=O)Nc2ccc(C(F)(F)F)cc2)[C@H](C)CN([C@H](C)CO)C(=O)c2cc(NC(=O)Nc3cccc4ccccc34)ccc2O1,-87,-,.,-
CO[C@H]1CN(C)C(=O)c2ccc(NC(=O)C3CCCC3)cc2OC[C@H](C)N(C(C)=O)C[C@H]1C,.,.,-,47.3
COc1cc(NC(=O)COc2cc(C)c(C)cc2C)c(C(=O)O)cc1OC,.,.,-,.
C[C@H]1CN([C@@H](C)CO)C(=O)c2cccc(NC(=O)c3nc4ccccc4s3)c2O[C@H]1CN(C)Cc1ccc2c(c1)OCO2,-,.,.,-
CCS(=O)(=O)N1CC2(C1)CN(S(=O)(=O)c1cccc(OC)c1)[C@@H](CO)c1[nH]c3cc(OC)ccc3c12,-84,.,.,-
O=C(CSc1nnc(-c2ccncc2)n1-c1ccc(Cl)cc1)Nc1ccc(F)cc1F,.,.,-,.
COc1ccc(C#Cc2cnc3c(c2)C(=O)N([C@@H](C)CO)C[C@H](C)[C@H](CN(C)C(=O)c2ccccc2F)O3)cc1,-81.7,-,-,-
COc1ccc2c3c(n(C)c2c1)[C@H](CO)NCC31CN(CC2CCOCC2)C1,-,.,.,-
C[C@H](CO)N1C[C@H](C)[C@H](CN(C)Cc2ccc(Cl)c(Cl)c2)Oc2ccc(NC(=O)Nc3cccc4ccccc34)cc2C1=O,-,-,-,-
CCCN(C)C[C@H]1OCCCC[C@@H](C)Oc2ccc(NC(=O)Nc3ccc4c(c3)OCO4)cc2C(=O)N([C@H](C)CO)C[C@@H]1C,-86,-,.,-
COc1ccc(NC(=O)Nc2ccc3c(c2)[C@H]2C[C@H](CC(=O)NCc4ccccc4F)O[C@@H](CO)[C@H]2O3)cc1,-,-,-,-
O=C(C[C@H]1C[C@H]2c3cc(NC(=O)Cc4ccncc4)ccc3O[C@H]2[C@H](CO)O1)NCc1ccccc1,-89.2,-,-,-
C[C@@H]1CN([C@@H](C)CO)C(=O)c2ccccc2-c2ccccc2CO[C@H]1CN(C)Cc1ccccc1C(F)(F)F,-90,.,.,-
Cc1ccc(S(=O)(=O)N(C)C[C@H]2OCCCC[C@@H](C)Oc3ccc(NC(=O)Nc4ccc5c(c4)OCO5)cc3C(=O)N([C@@H](C)CO)C[C@H]2C)cc1,-,.,-,-
C[C@@H]1CN([C@H](C)CO)C(=O)c2ccccc2-c2ccccc2CO[C@@H]1CN(C)Cc1ccc(Oc2ccccc2)cc1,-88,.,-,-
O=C(Nc1cccc(F)c1)N1CC(=O)N2[C@@H](CO)[C@H](c3ccc(C#Cc4cccnc4)cc3)[C@@H]2C1,-,.,.,-
CCS(=O)(=O)N1CCC2(CC1)CN(C(=O)Nc1cccc(F)c1)[C@H](CO)c1c2c2ccc(OC)cc2n1C,-88.0,.,.,-
C[C@H](CO)N1C[C@H](C)[C@@H](CN(C)C(=O)Nc2ccccc2)OCCCC[C@H](C)Oc2ccc(NC(=O)Cc3ccccc3)cc2C1=O,-,-,-,-
Cc1cccc(S(=O)(=O)N2CCCCN3[C@@H](CO)[C@H](c4ccc(-c5ccccc5)cc4)[C@@H]3C2)c1,-,-,.,.
COc1cccc(NC(=O)N(C)C[C@H]2OCc3ccccc3-c3c(n(C)c4ccccc34)C(=O)N([C@@H](C)CO)C[C@@H]2C)c1,-85,-,.,-
C[C@H]1CN([C@@H](C)CO)C(=O)c2cccc(NC(=O)C3CC3)c2O[C@@H]1CN(C)Cc1ccc(C(=O)Nc2ccccc2N)cc1,-,-,-,-
SMILES,Pf Dd2 inh,T cruzi growth,IDH1 R132H inh,KDM4C inh
C/C=C/c1ccc2c(c1)O[C@H](CN(C)C(=O)c1ccccc1F)[C@H](C)CN([C@H](C)CO)S2(=O)=O,-,-,-,-
Cc1noc(C)c1S(=O)(=O)Nc1ccc2c(c1)CC(=O)N([C@@H](C)CO)C[C@@H](C)[C@@H](CN(C)Cc1ccc(C(=O)Nc3ccccc3N)cc1)O2,-93,.,.,-
Cc1ccc(S(=O)(=O)N(C)C[C@@H]2OCc3ccccc3-c3c(n(C)c4ccccc34)C(=O)N([C@H](C)CO)C[C@@H]2C)cc1,-92,.,.,.
COc1ccc(NC(=O)N(C)C[C@@H]2OCCCC[C@H](C)Oc3ccc(NS(=O)(=O)c4ccc(Cl)cc4)cc3C(=O)N([C@@H](C)CO)C[C@@H]2C)cc1,-,-,.,-
Cc1ccc(S(=O)(=O)N(C)C[C@@H]2OCCCC[C@@H](C)Oc3ccc(NC(=O)Nc4ccc5c(c4)OCO5)cc3C(=O)N([C@@H](C)CO)C[C@@H]2C)cc1,-83,.,.,-
O=C(C[C@H]1CC[C@H]2[C@@H](COC[C@@H](O)CN2C(=O)Nc2cccc(Cl)c2)O1)N1CCCCC1,-,-,.,-
O=C(C[C@@H]1C=C[C@@H](NS(=O)(=O)c2cccc(F)c2)[C@@H](CO)O1)NCc1ccc2c(c1)OCO2,-,.,-,-
O=C(NCC[C@H]1CC[C@H](NC(=O)c2cccnc2)[C@H](CO)O1)Nc1ccc(F)cc1,-,-,94.4,64.8
C[C@@H]1CN([C@@H](C)CO)C(=O)c2cc(NC(=O)Nc3ccc(F)cc3)ccc2O[C@@H](C)CCCCO[C@H]1CN(C)S(=O)(=O)c1cccs1,-,-,-,-
CN(C)c1ccc2c(c1)[C@@H]1C[C@@H](CC(=O)NCc3ccccn3)O[C@@H](CO)[C@@H]1O2,-,-,-,28.2
Cc1ccc(-c2ccc(C3[C@@H]4CN(C(=O)Nc5ccc(C(F)(F)F)cc5)C[C@H]3N4)cc2)cc1 (stereo partly specified),-85,.,.,-
CO[C@H]1CN(C)C(=O)c2ccc(NC(=O)c3cccc(F)c3)cc2OC[C@H](C)N(C)C[C@H]1C,-,-,-,37.7
CNC[C@H]1Oc2ncc(C3=CCCCC3)cc2C(=O)N([C@@H](C)CO)C[C@H]1C,-,-,-,-
COc1ccc(S(=O)(=O)N2CC3(CN(Cc4ccccc4OC)[C@@H](CO)c4[nH]c5cc(OC)ccc5c43)C2)cc1,-,.,.,-
O=C(Cc1ccccc1)N1CC[C@H]2[C@H](CO)Nc3ccc(C#Cc4cccc(F)c4)cc3[C@H]21,-,.,.,-
N#C[C@H]1[C@H](c2ccc(C#Cc3ccccc3F)cc2)[C@H](CO)N1C(=O)C1CC1,-,-,.,-
C[C@@H]1CN([C@H](C)CO)C(=O)c2cc(NC(=O)Nc3ccc(F)cc3)ccc2O[C@@H](C)CCCCO[C@@H]1CN(C)S(=O)(=O)c1cccs1,-84,-,.,-

# Screens (PubChem BioAssay)
